Data taken from PMC10120451 (Journal of Enzyme Inhibition and Medicinal Chemistry, 2023).
Converted amounts (≈) assume the structure as drawn.

Legend:
CaCo-2 cells = test: 72 h proliferation inhibition test; format: cell-based, human; conditions: SRB
[1] = target: PDIA1a domain (residues 18–137) of human PDIA1 (Homo sapiens, UniProt P07237); test: Insulin turbidity assay with recombinant PDIA1a domain; format: biochemical; conditions: read-out: PDIA1a IC50 (insulin reduction); PDIA1a domain 8 µg/ml
Sequence of PDIA1a domain (residues 18–137) of human PDIA1 (P07237 18-137): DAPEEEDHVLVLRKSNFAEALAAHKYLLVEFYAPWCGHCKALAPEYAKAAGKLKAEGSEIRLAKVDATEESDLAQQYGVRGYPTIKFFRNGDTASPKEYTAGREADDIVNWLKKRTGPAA
Summary of the method: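 PDIA1a domain (human residues 18–137) was expressed in E. coli BL21(DE3) with an N-terminal His6-tag/TEV site, then purified by Ni affinity and size exclusion. Turbidity assay: 8 µg/ml protein in 0.1 mM potassium phosphate pH 7.6 and 2 mM EDTA, with 0.08 mM DTT during preincubation. Insulin with DTT was added to final 0.15 mM insulin and 0.16 mM DTT.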

HT-29 cells = test: 72 h proliferation inhibition test; format: cell-based, human; conditions: SRB
[2] = Basal cytotoxicity test, neutral red uptake; format: cell-based; conditions: mouse, Balb/c 3T3 mouse embryo fibroblast cells
recombinant human PDIA1 = recombinant human PDIA1 (Homo sapiens, UniProt P07237); test: Enzymatic insulin reduction; format: biochemical; conditions: for IC50: PDIA1 IC50, insulin reduction assay, full-length PDIA1 6 µg/ml (96 nM), pH 7.6, 37 °C
Sequence of recombinant human PDIA1 (P07237 18-508): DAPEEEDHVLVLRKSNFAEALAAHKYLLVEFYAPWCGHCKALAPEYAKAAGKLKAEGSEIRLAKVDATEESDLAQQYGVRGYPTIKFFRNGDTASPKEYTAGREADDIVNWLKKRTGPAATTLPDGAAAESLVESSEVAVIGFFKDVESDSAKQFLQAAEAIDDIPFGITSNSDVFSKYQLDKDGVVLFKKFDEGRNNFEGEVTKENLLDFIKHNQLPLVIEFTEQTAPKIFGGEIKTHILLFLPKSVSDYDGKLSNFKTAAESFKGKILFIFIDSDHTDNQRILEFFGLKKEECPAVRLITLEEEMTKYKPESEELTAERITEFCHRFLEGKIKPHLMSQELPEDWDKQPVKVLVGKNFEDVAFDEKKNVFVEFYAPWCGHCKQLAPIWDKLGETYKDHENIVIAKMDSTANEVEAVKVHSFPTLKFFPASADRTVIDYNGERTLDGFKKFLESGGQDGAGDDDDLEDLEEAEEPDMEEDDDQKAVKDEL

recombinant human PDIA3 = target: T1, recombinant human PDIA3 (Homo sapiens, UniProt P30101); test: Enzymatic insulin reduction; format: biochemical
T1 sequence (P30101 25-505): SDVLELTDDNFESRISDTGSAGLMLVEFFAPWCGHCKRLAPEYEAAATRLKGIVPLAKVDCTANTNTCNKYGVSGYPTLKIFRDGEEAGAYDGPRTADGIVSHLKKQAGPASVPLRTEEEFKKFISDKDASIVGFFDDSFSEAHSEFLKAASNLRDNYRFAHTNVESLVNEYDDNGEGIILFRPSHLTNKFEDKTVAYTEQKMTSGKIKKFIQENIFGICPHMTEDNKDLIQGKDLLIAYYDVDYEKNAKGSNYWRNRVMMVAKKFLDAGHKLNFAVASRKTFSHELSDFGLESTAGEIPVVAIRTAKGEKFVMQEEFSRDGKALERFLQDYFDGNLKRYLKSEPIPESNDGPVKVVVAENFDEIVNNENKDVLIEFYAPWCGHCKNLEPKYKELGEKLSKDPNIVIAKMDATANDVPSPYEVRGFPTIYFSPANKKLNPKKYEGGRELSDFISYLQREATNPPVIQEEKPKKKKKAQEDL
Summary of the method: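 Recombinant human PDIA3 (E. coli-expressed), 12 µg/ml (205 nM), was preincubated with test compound in 0.1 mM phosphate buffer pH 7.6, 2 mM EDTA and 0.08 mM DTT. Final DMSO was below 1%. Reaction was started with insulin plus DTT (final 0.15 mM insulin, 0.16 mM DTT). β-chain aggregation turbidity was read at 650 nm for 60 min at 37 °C.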

arterial thrombosis = test: Rat model of arterial thrombosis; format: in vivo; conditions: intravenously, 10 min prior to induction of arterial thrombosis, rats
Summary of the method: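 Wistar rats were anaesthetised with pentobarbital (40 mg/kg i.p.) on a 37 °C heated table. Right common carotid artery was stimulated at 1 mA for 10 min via an anode under the artery and a subcutaneous hind-limb cathode.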

For COc1ccc(N2C(=O)/C(=C\c3ccc([N+](=O)[O-])s3)SC2=S)cc1 [CCF642], the “IC50, 72-h antiproliferative assay, CaCo-2” value (CaCo-2 cells) was 0.41 ± 0.1 µg/mL (≈ 1.08 µM), the IC50 [1] was 13 ± 0.6 µM and the “IC50, 72-h antiproliferative assay, HT-29” value (HT-29 cells) was 0.41 ± 0.05 µg/mL (≈ 1.08 µM).
In the case of Cc1ccc(S(=O)(=O)N2CC2C=O)cc1 (stereo not drawn) [Compound C-3262, 1-(p-tolylsulphonyl)aziridine-2-carbaldehyde], the IC50 at 24 h [2] is reported as 4 ± 0.2 µM.
For CC(=O)C1CN1S(=O)(=O)c1ccc(C)cc1 (stereo not drawn) [Compound C-3263, 1-[1-(p-tolylsulphonyl)aziridin-2-yl]ethanone], the IC50 (recombinant human PDIA1) was 15.6 ± 0.8 µM and the IC50 at 24 h [2] was 8 ± 1 µM.
Molecule CCCCc1ccc(S(=O)(=O)N2CC2C(C)=O)cc1 (stereo not drawn) [Compound C-3272, 1-[1–(4-Butylphenyl)sulphonylaziridin-2-yl]ethanone] has an IC50 at 24 h [2] of less than 1 µM.
Molecule CCCCc1ccc(S(=O)(=O)N2CC2C=O)cc1 (stereo not drawn) [Compound C-3273, 1–(4-Butylphenyl)sulphonylaziridine-2-carbaldehyde] has an IC50 (recombinant human PDIA1) of 3.2 ± 0.2 µM, an IC50 at 24 h [2] of less than 1 µM and an IC50 (recombinant human PDIA3) of 5.4 ± 0.2 µM.
With Cc1ccc(S(=O)(=O)N2CC2C#N)cc1 (stereo not drawn) [Compound C-3314, 1-(p-tolylsulphonyl)aziridine-2-carbonitrile] the IC50 at 24 h [2] was 52 ± 3 µM and the IC50 (recombinant human PDIA3) was 188 ± 7.5 µM.
For Cc1ccc(S(=O)(=O)N2CC2C(=O)O)cc1 (stereo not drawn) [Compound C-3612, Lithium 1-tosylaziridine-2-carboxylate], the IC50 at 24 h [2] was 2610 ± 89 µM.
In the case of O=C(C1CC1)N1CCN(Cn2sc3ccccc3c2=O)CC1 [LOC14], the “IC50, 72-h antiproliferative assay, CaCo-2” value (CaCo-2 cells) is reported as 9.12 ± 3.4 µg/mL (≈ 28.7 µM) and the “IC50, 72-h antiproliferative assay, HT-29” value (HT-29 cells) is reported as 12.64 ± 8.4 µg/mL (≈ 39.8 µM).
In the case of NC(=O)C1CN1 (stereo not drawn) [Leakadine, 2-carbamoylaziridine], the inhibition at 1000 µM (recombinant human PDIA1; read-out: Inhibition of PDIA1 activity) is reported as roughly 30%.
In the case of O=c1c(O[C@@H]2O[C@H](CO)[C@@H](O)[C@H](O)[C@H]2O)c(-c2ccc(O)c(O)c2)oc2cc(O)cc(O)c12 [isoquercetin], the “effect on arterial thrombus formation (thrombus weight)” value (arterial thrombosis) is reported as “only tended to reduce thrombosis”.
With C[C@@H]1O[C@@H](OC[C@H]2O[C@@H](Oc3c(-c4ccc(O)c(O)c4)oc4cc(O)cc(O)c4c3=O)[C@H](O)[C@@H](O)[C@@H]2O)[C@H](O)[C@H](O)[C@H]1O [rutin] the IC50 (recombinant human PDIA1) was 4 ± 0.3 µM, the IC50 (recombinant human PDIA3) was greater than 200 µM and the “effect on arterial thrombus formation (thrombus weight)” value (arterial thrombosis) was “significantly inhibited arterial thrombus formation”.
Molecule PACMA31 has an IC50 [1] of 18.3 ± 0.7 µM.
